Measured values: ChEMBL document CHEMBL1821681, “Synthesis and biological evaluation of derivatives of 4-deoxypodophyllotoxin as antitumor agents” (Eur J Med Chem, 2011)

How the values were obtained:
SiHa = assay: Cytotoxicity against human SiHa cells after 48 hrs by MTT assay; assay type: functional, cell-based
Method in brief: (§1)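 Cells kept at 37 °C under 5% CO2, plated and allowed to attach for 24 h, then exposed in quadruplicate wells for 48 h to five saline-dissolved concentrations. IC50 is the mean of three independent experiments.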

A549 [1] = assay: Cytotoxicity against human A549 cells after 48 hrs by MTT assay; assay type: functional, cell-based; conditions: A549, 48 h; method in brief: as §1
HeLa = assay: Cytotoxicity against human HeLa cells after 48 hrs by MTT assay; assay type: functional, cell-based; method in brief: as §1
A549 [2] = assay: Induction of cell cycle arrest in human A549 cells assessed as accumulation at G1 phase at 0.1 uM after 48 hrs using propidium iodide staining by FACS analysis (reference value: 59.9 %); assay type: functional
A549 [3] = assay: Induction of cell cycle arrest in human A549 cells assessed as accumulation at G2/M phase at 0.1 uM after 48 hrs using propidium iodide staining by FACS analysis (reference value: 3.2 %); assay type: functional
A549 [4] = assay: Induction of cell cycle arrest in human A549 cells assessed as accumulation at S phase at 0.1 uM after 48 hrs using propidium iodide staining by FACS analysis (reference value: 36.7 %); assay type: functional
A549 [5] = assay: Induction of cell cycle arrest in human A549 cells assessed as accumulation at sub-G1 phase at 0.1 uM after 48 hrs using propidium iodide staining by FACS analysis (reference value: 21.7 %); assay type: functional
A549 [6] = assay: Induction of cell cycle arrest in human A549 cells assessed as accumulation at G1 phase at 0.5 uM after 48 hrs using propidium iodide staining by FACS analysis (reference value: 59.9 %); assay type: functional
A549 [7] = assay: Induction of cell cycle arrest in human A549 cells assessed as accumulation at sub-G1 phase at 0.5 uM after 48 hrs using propidium iodide staining by FACS analysis (reference value: 21.7 %); assay type: functional
A549 [8] = assay: Induction of cell cycle arrest in human A549 cells assessed as accumulation at S phase at 0.5 uM after 48 hrs using propidium iodide staining by FACS analysis (reference value: 36.7 %); assay type: functional

| Structure (SMILES) | IC50 (SiHa) | IC50 (A549 [1]) | IC50 (HeLa) | Activity (A549 [2]) | Activity (A549 [3]) | Activity (A549 [4]) | Activity (A549 [5]) | Activity (A549 [6]) | Activity (A549 [7]) | Activity (A549 [8]) |
| --- | --- | --- | --- | --- | --- | --- | --- | --- | --- | --- |
| COc1cc([C@@H]2c3cc4c(cc3C[C@H]3COC(=O)[C@@H]32)OCO4)cc(OC)c1OC(=O)NCC(=O)N1CCN(c2ccc(O)cc2)CC1 | 4760 nM | 2390 nM | 7010 nM | – | – | – | – | – | – | – |
| COc1cc([C@@H]2c3cc4c(cc3C[C@H]3COC(=O)[C@@H]32)OCO4)cc(OC)c1OC(=O)NCC(=O)N1CCN(C)CC1 | 4970 nM | 3960 nM | 703 nM | – | – | – | – | – | – | – |
| COc1cc([C@@H]2c3cc4c(cc3[C@@H](O[C@@H]3O[C@@H]5CO[C@@H](C)O[C@H]5[C@H](O)[C@H]3O)[C@H]3COC(=O)[C@H]23)OCO4)cc(OC)c1O [ETOPOSIDE] | 30700 nM | 14800 nM | 50600 nM | 26% | 10.5% | 59.4% | 4.1% | – | – | – |
| COc1cc([C@@H]2c3cc4c(cc3C[C@H]3COC(=O)[C@@H]32)OCO4)cc(OC)c1OC(=O)NCC(=O)N1CCN(C2CCCC2)CC1 | 135 nM | 1720 nM | 3070 nM | – | – | – | – | – | – | – |
| COc1cc([C@@H]2c3cc4c(cc3C[C@H]3COC(=O)[C@@H]32)OCO4)cc(OC)c1OC(=O)N[C@@H](Cc1ccccc1)C(=O)N1CCNCC1 | 160 nM | 80.2 nM | 433 nM | – | – | – | – | – | – | – |
| COc1cc([C@@H]2c3cc4c(cc3C[C@H]3COC(=O)[C@@H]32)OCO4)cc(OC)c1OC [DESOXYPODOPHYLLOTOXIN] | 10200 nM | 470 nM | 36000 nM | – | – | – | – | 85.5% | 13.1% | 1.4% |
| COc1cc([C@@H]2c3cc4c(cc3C[C@H]3COC(=O)[C@@H]32)OCO4)cc(OC)c1OC(=O)N[C@@H](CCSC)C(=O)N1CCN(c2ccc([N+](=O)[O-])cc2)CC1 | 160 nM | 183 nM | 191 nM | – | – | – | – | – | – | – |
| COc1cc([C@@H]2c3cc4c(cc3C[C@H]3COC(=O)[C@@H]32)OCO4)cc(OC)c1O [4'-DEMETHYLDEOXYPODOPHYLLOTOXIN] | 2070 nM | 3750 nM | 7430 nM | – | – | – | – | – | – | – |
| COc1cc([C@@H]2c3cc4c(cc3C[C@H]3COC(=O)[C@@H]32)OCO4)cc(OC)c1OC(=O)N[C@H](CCSC)C(=O)N1CCNCC1 | 83.9 nM | 208 nM | 203 nM | – | – | – | – | – | – | – |
